# Assays:
# [1] = Antioxidant activity assessed as DPPH free radical scavenging activity after 30 mins; type: functional
# Procedure, shortened: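 DPPH (0.05 mM in methanol) mixed with equal volume of compound (DMSO solution diluted in methanol), kept in dark at room temperature 30 min; absorbance at 517 nm, methanol control, ascorbic acid positive control. IC50 = concentration giving 50% of maximum scavenging; mean ± SD of independent triplicate experiments.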
# A549 = test: Cytotoxicity against human A549 cells assessed as decrease in cell survival after 72 hrs by MTT assay; type: functional, cell-based; conditions: A549, 72 h
# Procedure, shortened: (§1)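 HeLa (2000/well), A549 and MRC-5 (5000/well) seeded 20 h before treatment; HL-60 (7000/well) 2 h before. Five concentrations (6.25–100 μM or 3.125–50 μM) from 5 mM DMSO stocks, final DMSO ≤1%, 72 h; survival by MTT. Cisplatin positive control; three independent experiments in triplicate.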
# HL-60 = test: Cytotoxicity against human HL60 cells assessed as decrease in cell survival after 72 hrs by MTT assay; type: functional, cell-based; conditions: HL-60, 72 h; procedure, shortened: as §1
# MRC5 = test: Cytotoxicity against human MRC5 cells assessed as decrease in cell survival after 72 hrs by MTT assay; type: cell-based; conditions: MRC5, 72 h; procedure, shortened: as §1
# HeLa = test: Cytotoxicity against human HeLa cells assessed as decrease in cell survival after 72 hrs by MTT assay; type: functional, cell-based; procedure, shortened: as §1
SMILES,IC50 [1] [µM],IC50 (A549) [µM],IC50 (HL-60) [µM],IC50 (MRC5) [µM],IC50 (HeLa) [µM]
O=C1O[C@H]([C@@H](O)CO)C(O)=C1O [ASCORBIC ACID],20.2,,,,
O=C(/C=C/c1ccc(C(=O)Nc2nnc(-c3ccc(O)c(O)c3)s2)cc1)c1ccc(Br)cc1,18,87.7,9.74,38.2,40.2
COc1ccc(C(=O)/C=C/c2ccc(C(=O)Nc3nnc(-c4ccc(O)c(O)c4)s3)cc2)cc1,17.9,89.1,16.4,81.3,57.6
O=C(/C=C/c1ccc(C(=O)Nc2nnc(-c3ccc(O)c(O)c3)s2)cc1)c1ccc(F)cc1,17.8,89.3,10.6,45.8,17.8

# Stronger by IC50 [1], values ahead:
IC50 [1] [µM],SMILES,IC50 (A549) [µM],IC50 (HL-60) [µM],IC50 (MRC5) [µM],IC50 (HeLa) [µM]
9.76,COc1ccccc1C(=O)C=Cc1ccc(C(=O)Nc2nnc(-c3ccc(O)c(O)c3)s2)cc1,50.2,12,48,10.2
14,O=C(/C=C/c1ccc(C(=O)Nc2nnc(-c3ccc(O)c(O)c3)s2)cc1)c1ccc([N+](=O)[O-])cc1,128,11.2,39.4,54.8
11.8,Cc1ccc(C(=O)/C=C/c2ccc(C(=O)Nc3nnc(-c4ccc(O)c(O)c4)s3)cc2)cc1,26.4,8.44,33.7,11.2
11.7,Cc1ccccc1C(=O)C=Cc1ccc(C(=O)Nc2nnc(-c3ccc(O)c(O)c3)s2)cc1,21.8,7.62,18.6,9.12
13.5,O=C(Nc1nnc(-c2ccc(O)c(O)c2)s1)c1ccc(/C=C/C(=O)c2cccc3cc4ccccc4cc23)cc1,23.2,6.92,21.2,11
13.9,O=C(Nc1nnc(-c2ccc(O)c(O)c2)s1)c1ccc(C=CC(=O)c2ccccc2F)cc1,46.9,8.88,39.6,11.1

# Source: ChEMBL document CHEMBL4257556, “Novel 1,3,4-thiadiazole-chalcone hybrids containing catechol moiety: synthesis, antioxidant activity, cytotoxicity and DNA interaction studies” (Medchemcomm, 2018)
